Measured values from ChEMBL document CHEMBL4689842, “EUbOPEN Chemogenomics Library wave 1” (2021).

Tested on: HEK-293T
Experiment: Multiplex assay against HEK293T;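 as to Population Tubulin-Different-Phenotype (%): share of the cells with healthy nuclei that show this phenotype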
Format: toxicity, cell-based
Conditions: human
Procedure, shortened: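 On a CQ1 microscope at 37°C and 5% CO2, live cells were imaged after compound addition. They had been stained at seeding with Hoechst33342, BioTracker Green Microtubule Cytoskeleton Dye, MitoTracker Red and Annexin V Alexa Fluor 680. CellPathfinder machine-learning gating assigned cells to Hoechst high-intensity objects or normal cells, normal cells to healthy, pyknosed or fragmented nuclei, and pyknosed cells to mitotic or apoptotic. Tubulin, mitochondrial-mass and membrane-permeability phenotypes are per cents of healthy-nucleus cells.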

[1] = 12 h, 1 µM, compound concentration 1 uM, replicate 1
[2] = 12 h, 1 µM, compound concentration 1 uM, replicate 2
[3] = 12 h, 10 µM, compound concentration 10 uM, replicate 1
[4] = 12 h, 10 µM, compound concentration 10 uM, replicate 2
[5] = 24 h, 1 µM, compound concentration 1 uM, replicate 1
[6] = 24 h, 1 µM, compound concentration 1 uM, replicate 2
[7] = 24 h, 10 µM, compound concentration 10 uM, replicate 1
[8] = 24 h, 10 µM, compound concentration 10 uM, replicate 2
[9] = 48 h, 1 µM, compound concentration 1 uM, replicate 1
[10] = 48 h, 1 µM, compound concentration 1 uM, replicate 2
[11] = 48 h, 10 µM, compound concentration 10 uM, replicate 1
[12] = 48 h, 10 µM, compound concentration 10 uM, replicate 2

SMILES: Cl.NC[C@@H]1O[C@H](C23CC4CC(CC(C4)C2)C3)Cc2c1ccc(O)c2O
- Population Apoptotic (%) [1]: 34%
- Population Fragmented Nuclei (%) [1]: 10%
- Population Healthy Nuclei (%) [1]: 49%
- Population Hoechst High Intensity Objects (%) [1]: 11%
- Population Membrane Permeable-Phenotype (%) [1]: 2%
- Population Mitochondria Different-Phenotype (%) [1]: 80%
- Population Mitotic Cells (%) [1]: 65%
- Population Normal (%) [1]: 88%
- Population Pyknosed Nuclei (%) [1]: 40%
- Population Tubulin-Different-Phenotype (%) [1]: 55%
- Total Cell Count [1]: 321
- Population Apoptotic (%) [2]: 7%
- Population Fragmented Nuclei (%) [2]: 3%
- Population Healthy Nuclei (%) [2]: 47%
- Population Hoechst High Intensity Objects (%) [2]: 2%
- Population Membrane Permeable-Phenotype (%) [2]: 8%
- Population Mitochondria Different-Phenotype (%) [2]: 38%
- Population Mitotic Cells (%) [2]: 92%
- Population Normal (%) [2]: 97%
- Population Pyknosed Nuclei (%) [2]: 48%
- Population Tubulin-Different-Phenotype (%) [2]: 47%
- Total Cell Count [2]: 267
- Population Apoptotic (%) [3]: 60%
- Population Fragmented Nuclei (%) [3]: 10%
- Population Healthy Nuclei (%) [3]: 8%
- Population Hoechst High Intensity Objects (%) [3]: 16%
- Population Membrane Permeable-Phenotype (%) [3]: 0%
- Population Mitochondria Different-Phenotype (%) [3]: 94%
- Population Mitotic Cells (%) [3]: 39%
- Population Normal (%) [3]: 83%
- Population Pyknosed Nuclei (%) [3]: 80%
- Population Tubulin-Different-Phenotype (%) [3]: 58%
- Total Cell Count [3]: 245
- Population Apoptotic (%) [4]: 37%
- Population Fragmented Nuclei (%) [4]: 7%
- Population Healthy Nuclei (%) [4]: 6%
- Population Hoechst High Intensity Objects (%) [4]: 11%
- Population Membrane Permeable-Phenotype (%) [4]: 9%
- Population Mitochondria Different-Phenotype (%) [4]: 54%
- Population Mitotic Cells (%) [4]: 62%
- Population Normal (%) [4]: 88%
- Population Pyknosed Nuclei (%) [4]: 86%
- Population Tubulin-Different-Phenotype (%) [4]: 27%
- Total Cell Count [4]: 204
- Population Apoptotic (%) [5]: 34%
- Population Fragmented Nuclei (%) [5]: 10%
- Population Healthy Nuclei (%) [5]: 65%
- Population Hoechst High Intensity Objects (%) [5]: 13%
- Population Membrane Permeable-Phenotype (%) [5]: 0%
- Population Mitochondria Different-Phenotype (%) [5]: 46%
- Population Mitotic Cells (%) [5]: 65%
- Population Normal (%) [5]: 86%
- Population Pyknosed Nuclei (%) [5]: 24%
- Population Tubulin-Different-Phenotype (%) [5]: 43%
- Total Cell Count [5]: 389
- Population Apoptotic (%) [6]: 12%
- Population Fragmented Nuclei (%) [6]: 4%
- Population Healthy Nuclei (%) [6]: 67%
- Population Hoechst High Intensity Objects (%) [6]: 1%
- Population Membrane Permeable-Phenotype (%) [6]: 11%
- Population Mitochondria Different-Phenotype (%) [6]: 20%
- Population Mitotic Cells (%) [6]: 87%
- Population Normal (%) [6]: 98%
- Population Pyknosed Nuclei (%) [6]: 28%
- Population Tubulin-Different-Phenotype (%) [6]: 52%
- Total Cell Count [6]: 310
- Population Apoptotic (%) [7]: 36%
- Population Fragmented Nuclei (%) [7]: 15%
- Population Healthy Nuclei (%) [7]: 10%
- Population Hoechst High Intensity Objects (%) [7]: 13%
- Population Membrane Permeable-Phenotype (%) [7]: 4%
- Population Mitochondria Different-Phenotype (%) [7]: 78%
- Population Mitotic Cells (%) [7]: 63%
- Population Normal (%) [7]: 86%
- Population Pyknosed Nuclei (%) [7]: 73%
- Population Tubulin-Different-Phenotype (%) [7]: 73%
- Total Cell Count [7]: 258
- Population Apoptotic (%) [8]: 39%
- Population Fragmented Nuclei (%) [8]: 9%
- Population Healthy Nuclei (%) [8]: 14%
- Population Hoechst High Intensity Objects (%) [8]: 15%
- Population Membrane Permeable-Phenotype (%) [8]: 32%
- Population Mitochondria Different-Phenotype (%) [8]: 12%
- Population Mitotic Cells (%) [8]: 60%
- Population Normal (%) [8]: 84%
- Population Pyknosed Nuclei (%) [8]: 76%
- Population Tubulin-Different-Phenotype (%) [8]: 76%
- Total Cell Count [8]: 205
- Population Apoptotic (%) [9]: 14%
- Population Fragmented Nuclei (%) [9]: 11%
- Population Healthy Nuclei (%) [9]: 80%
- Population Hoechst High Intensity Objects (%) [9]: 6%
- Population Membrane Permeable-Phenotype (%) [9]: 6%
- Population Mitochondria Different-Phenotype (%) [9]: 5%
- Population Mitotic Cells (%) [9]: 85%
- Population Normal (%) [9]: 93%
- Population Pyknosed Nuclei (%) [9]: 7%
- Population Tubulin-Different-Phenotype (%) [9]: 17%
- Total Cell Count [9]: 773
- Population Apoptotic (%) [10]: 8%
- Population Fragmented Nuclei (%) [10]: 5%
- Population Healthy Nuclei (%) [10]: 83%
- Population Hoechst High Intensity Objects (%) [10]: 1%
- Population Membrane Permeable-Phenotype (%) [10]: 23%
- Population Mitochondria Different-Phenotype (%) [10]: 3%
- Population Mitotic Cells (%) [10]: 92%
- Population Normal (%) [10]: 98%
- Population Pyknosed Nuclei (%) [10]: 11%
- Population Tubulin-Different-Phenotype (%) [10]: 42%
- Total Cell Count [10]: 440
- Population Apoptotic (%) [11]: 23%
- Population Fragmented Nuclei (%) [11]: 21%
- Population Healthy Nuclei (%) [11]: 10%
- Population Hoechst High Intensity Objects (%) [11]: 15%
- Population Membrane Permeable-Phenotype (%) [11]: 38%
- Population Mitochondria Different-Phenotype (%) [11]: 0%
- Population Mitotic Cells (%) [11]: 76%
- Population Normal (%) [11]: 84%
- Population Pyknosed Nuclei (%) [11]: 67%
- Population Tubulin-Different-Phenotype (%) [11]: 46%
- Total Cell Count [11]: 286
- Population Apoptotic (%) [12]: 55%
- Population Fragmented Nuclei (%) [12]: 11%
- Population Healthy Nuclei (%) [12]: 24%
- Population Hoechst High Intensity Objects (%) [12]: 16%
- Population Membrane Permeable-Phenotype (%) [12]: 56%
- Population Mitotic Cells (%) [12]: 44%
- Population Normal (%) [12]: 83%
- Population Pyknosed Nuclei (%) [12]: 63%
- Population Tubulin-Different-Phenotype (%) [12]: 66%
- Total Cell Count [12]: 190
